Experimental data from ChEMBL document CHEMBL1132405, “Synthesis and SAR of 1-alkyl-2-phenylethylamine derivatives designed from N,N-dipropyl-4-methoxy-3-(2-phenylethoxy)phenylethylamine to discover sigma(1) ligands” (J Med Chem, 1999).

Legend:
D(2) dopamine receptor = D(2) dopamine receptor (Rattus norvegicus, UniProt P61169); experiment: In vitro binding affinity at Dopamine receptor D2 of rat striatal membranes by [3H]-raclopride displacement.
[1] = (§1) In vitro binding affinity at Sigma opioid receptor type 1 on guinea pig brain membranes by [3H]pentazocine displacement.; set-up: species or system Membrane
[2] = as §1; set-up: species or system Membrane; remark: listed apart in the source
How it was run: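 IC50 from displacement curves at 10 concentrations of each compound, each run in duplicate. Values are means of 1–3 separate experiments, with variation between experiments below 15%.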

Sequence of D(2) dopamine receptor (P61169 whole entry): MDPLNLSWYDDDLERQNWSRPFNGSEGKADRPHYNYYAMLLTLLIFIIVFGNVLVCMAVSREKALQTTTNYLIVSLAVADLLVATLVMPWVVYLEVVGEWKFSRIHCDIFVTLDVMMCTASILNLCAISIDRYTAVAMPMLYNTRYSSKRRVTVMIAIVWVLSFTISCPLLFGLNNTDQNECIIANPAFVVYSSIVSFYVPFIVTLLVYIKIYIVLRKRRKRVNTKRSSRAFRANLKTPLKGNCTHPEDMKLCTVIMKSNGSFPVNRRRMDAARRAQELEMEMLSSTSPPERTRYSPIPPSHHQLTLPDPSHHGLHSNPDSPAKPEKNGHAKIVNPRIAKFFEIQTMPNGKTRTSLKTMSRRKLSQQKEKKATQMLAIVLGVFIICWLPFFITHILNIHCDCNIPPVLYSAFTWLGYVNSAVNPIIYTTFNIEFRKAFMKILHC

Row | SMILES | IC50 (D(2) dopamine receptor) | IC50 [1] | IC50 [2]
1 | COc1ccc(CCN2CCCC2)cc1OCCc1ccccc1 | > 1000 nM |  | 
2 | CCCN(CCC)C(CC)Cc1ccc(OC)c(OCCc2ccccc2)c1 (stereo unspecified) | > 1000 nM |  | 
3 | CCCCC(Cc1ccc(OC)c(OCCc2ccccc2)c1)NCCC (stereo unspecified) [listing 1 of 2 here] |  | 34 nM | 
4 | CCCCCCC(Cc1ccc(OC)c(OCCc2ccccc2)c1)NCCC (stereo unspecified) | > 1000 nM | 8.1 nM | 
5 | CCCC(Cc1ccc(OC)c(OCCc2ccccc2)c1)N(CCC)CCC (stereo unspecified) | > 1000 nM | 8.2 nM | 
6 | CCCNC(CC)Cc1ccc(OC)c(OCCc2ccccc2)c1 (stereo unspecified) | > 1000 nM | 1.8 nM | 
7 | CCCNC(CCC(C)C)Cc1ccc(OC)c(OCCc2ccccc2)c1 (single isomer, unassigned; (-)) | > 1000 nM | 0.5 nM | 
8 | COc1ccc(CCN)cc1OCCc1ccccc1 | > 1000 nM |  | 
9 | CCCNC(CCC(C)C)Cc1ccc(OC)c(OCCc2ccccc2)c1 (stereo in doubt; 6i) | > 1000 nM | 1.6 nM | 
10 | CCCCCC(Cc1ccc(OC)c(OCCc2ccccc2)c1)NCCC (stereo unspecified) | > 1000 nM | 2.2 nM | 
11 | CCCNC(CCC(C)C)Cc1ccc(OC)c(OCCc2ccccc2)c1 (stereo in doubt; 6i(+)) |  | 22 nM | 
12 | CCCCC(Cc1ccc(OC)c(OCCc2ccccc2)c1)NCCC (stereo unspecified) [listing 2 of 2 here] | > 1000 nM | 1.9 nM | 
13 | CCCNCCc1ccc(OC)c(OCCc2ccccc2)c1 | > 1000 nM |  | 
14 | CCCN(CCC)CCc1ccc(OC)c(OCCc2ccccc2)c1 | > 1000 nM |  | 1.5 nM
15 | CCCNC(CCC)Cc1ccc(OC)c(OCCc2ccccc2)c1 (stereo unspecified) | > 1000 nM | 4.1 nM | 
16 | CCCCC(Cc1ccc(OC)c(OCCc2ccccc2)c1)NCCC (single isomer, unassigned; (-)) | > 1000 nM | 0.7 nM | 
